# Screening data (PubChem)
# PREPL inhibitor = inhibits the human prolyl oligopeptidase-like enzyme | Q4J6C6 | recombinant PREPL, fluorescence polarization activity-based probe | inhibition, % at 5.96 µM | 320,000 compounds, 0.68% hits | AID 2751; in the data active means inhibition above about 43%;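 further: 0% = enzyme with DMSO and 100% = wells lacking enzyme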
# pPAFAH inh = inhibitors of human plasma PAF acetylhydrolase (pPAFAH); Q13093; recombinant pPAFAH, FP-rhodamine probe fluorescence polarization; inhibition, % at 3.39 µM; 330,000 compounds, 1.5% hits;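 active means inhibition above the mean inhibition across the screen plus 3 SD, cut at about 25% in these data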;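 further: inhibitors block binding of the rhodamine activity-based probe so polarization drops; 0% = enzyme with DMSO and 100% = wells lacking pPAFAH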
# PAFAH2 FP inh = PAFAH2 (human) inhibition | recombinant PAFAH2, FP-rhodamine activity probe, fluorescence polarization | 340,000 compounds, 0.99% hits | inhibition, % at 3.39 µM;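 active means inhibition above the mean over all tested compounds plus 3 SD, cut at about 30% in these data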;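 further: inhibitors block probe labeling of enzyme so polarization drops; 0% = enzyme with DMSO and 100% = wells lacking PAFAH2 protein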
# PAFAH1B3 inh = PAFAH1B3 (human) inhibition; Q15102; recombinant PAFAH1B3, FP-rhodamine probe, fluorescence polarization; inhibition, % at 3.39 µM; 340,000 compounds, 0.28% hits; AID 492972;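 active means inhibition above the screen-wide average of all tested compounds plus 3 SD, cut at about 25% in these data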;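 further: 0% = enzyme with DMSO only and 100% = wells lacking PAFAH1B3 protein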
# Target sequence (Q15102 whole entry, looked up): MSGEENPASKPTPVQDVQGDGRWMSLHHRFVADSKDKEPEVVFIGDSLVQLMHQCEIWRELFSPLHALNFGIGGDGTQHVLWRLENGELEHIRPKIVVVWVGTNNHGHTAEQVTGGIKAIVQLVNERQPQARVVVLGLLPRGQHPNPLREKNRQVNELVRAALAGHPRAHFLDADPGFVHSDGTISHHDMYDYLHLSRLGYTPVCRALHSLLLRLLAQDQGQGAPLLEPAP
# PAFAH1B2 inh = PAFAH1B2 (human) inhibition; P68402; recombinant PAFAH1B2, FP-rhodamine activity probe, fluorescence polarization; inhibition, % at 3.39 µM; 340,000 compounds, 1.2% hits; AID 492953;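 active means inhibition above the mean of all tested compounds plus 3 SD, cut at about 24% in these data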;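 further: 0% = enzyme with DMSO and 100% = wells lacking PAFAH1B2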
# Target sequence (P68402 whole entry, looked up): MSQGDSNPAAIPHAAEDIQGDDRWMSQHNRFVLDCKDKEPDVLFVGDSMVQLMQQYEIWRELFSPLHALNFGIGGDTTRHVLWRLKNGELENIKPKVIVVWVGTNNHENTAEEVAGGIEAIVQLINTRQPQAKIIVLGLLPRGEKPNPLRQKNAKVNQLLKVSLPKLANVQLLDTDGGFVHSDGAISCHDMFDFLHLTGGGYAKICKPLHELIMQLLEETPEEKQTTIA
# Apaf-1 inh = human Apaf-1 inhibition; reconstituted apoptosome caspase-3 activity, DEVD-Rh110 fluorescence; inhibition, % at 20 µM; 330,000 compounds, 0.71% hits; AID 489030; active means inhibition of at least 40% at 20 µM;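 further: plate controls were DMSO wells for no effect and DEVD-CHO caspase inhibitor wells for full effect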
#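 System: Apoptosome proteins | Medium: Hepes pH 7.5 with detergent and BSA | Also added: Cytochrome c trigger plus (Z-DEVD)2-Rh110 caspase-3 substrate | Incubation: 30 min compound preincubation, 50 min activation, room temperature | Detection: Rhodamine 110 fluorescence at Ex 480/Em 540 nm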
# Active calls of the source: *; . = no result given. Sampled rows, rich in hits. Any-hit rate of the full collection: about 3.5%.
SMILES,PREPL inhibitor,pPAFAH inh,PAFAH2 FP inh,PAFAH1B3 inh,PAFAH1B2 inh,Apaf-1 inh
Nc1c(C(=O)OCC(=O)Nc2cccc([N+](=O)[O-])c2)[nH]c(=O)[nH]c1=O,9.1,25.3*,7.5,11.5,9.7,-5.0
CC1=CC(=O)N(c2cccc(C(F)(F)F)c2)C1c1ccc(Cl)cc1 (centres undefined),-64.2,6.0,-5.4,7.0,7.9,13.0
CCOc1ccc(C(=O)OCC(=O)NCCNC(=O)COC(=O)c2ccc(OCC)cc2)cc1,9.1,3.3,-1.7,4.8,-0.8,4.0
CC(C)c1ccccc1NC(=O)COC(=O)c1cc([N+](=O)[O-])ccc1N1CCOCC1,2.5,4.7,-0.2,10.7,-3.0,8.1
CC(C)(c1ccccc1)c1ccc(OCC2CO2)cc1 (centres undefined),-6.2,25.4*,-9.2,0.9,17.4,13.2
CCOc1cccc(=O)c2c(C)n(Cc3ccco3)c(C)c12,21.1,33.2*,14.7,0.7,5.1,-0.4
Cc1ccc(NS(=O)(=O)c2ccc3c(c2)CC(=O)N3)c(C)c1,-9.8,33.3*,4.7,6.9,8.7,2.3
CCOc1ccc(NS(=O)(=O)c2ccc(SC)cc2)cc1,-9.2,33.7*,-5.9,3.6,-0.7,24.4
CC(C)(C)C(=O)NC1=NN(c2c(Cl)cc(Cl)cc2Cl)C(=O)C1,0.9,-1.8,-1.4,7.6,2.7,67.6*
Cc1cccc(-n2c(-c3ccoc3C)n[nH]c2=S)c1,-1.0,-0.8,-2.7,5.8,-1.3,-14.4
Cc1ccc(NC(=O)c2c(C)noc2C)cc1S(=O)(=O)N1CCOCC1,23.1,-0.7,3.5,5.7,2.6,-1.6
Cc1ccc(C(=O)NCCC2=CCCCC2)cc1S(=O)(=O)N1CCCCC1,11.3,-2.6,5.1,3.8,6.0,17.2
CC(=O)c1c(C)[nH]c(C(=O)NNC(=O)c2ccc(C)cc2)c1C,4.2,1.6,0.5,-2.8,6.4,-2.2
Cc1nc(C)c(C(=O)Nc2nc3c(C)cccc3s2)o1,8.0,29.5*,16.6,10.4,3.2,-7.4
COc1cc2ccccc2cc1C(=O)Nc1sc2c(c1C(N)=O)CCN(C(C)C)C2,20.3,1.4,2.3,2.1,5.0,51.2*
CC(C)(C)c1cc[n+](C2=C([O-])c3ccccc3C(=O)/C2=N\S(=O)(=O)c2cccs2)cc1,9.6,12.0,.,.,.,35.4
Cc1cccc(N(Cc2ccccc2)C(=O)c2ccc(C)c(S(=O)(=O)N3CCOCC3)c2)c1,16.8,2.1,-1.4,7.3,3.7,12.7
C=CC(=O)Nc1ccc(CN2C(=O)N(c3c(Cl)c(OC)cc(OC)c3Cl)Cc3cnc(NCCCCN(CC)CC)nc32)cc1,39.9,-0.1,0.5,1.8,-3.6,62.9*
Cc1ccc(C(=O)Nc2scc(-c3ccccc3)c2C(=O)O)cc1,-0.7,-16.8,-8.0,13.6,5.8,9.9
S=c1[nH]nc(-c2cccnc2)n1/N=C/C=C/c1ccco1,1.8,19.2,4.6,11.2,1.2,3.5
Cc1noc(C)c1C(c1ccccc1)c1ccccc1,-7.0,2.1,-3.0,0.9,28.9*,-6.3
Nc1c(C(=O)O)ccc2c1C(=O)c1ccccc1C2=O,-5.7,8.6,-2.1,2.9,3.5,4.3
CCOC(=O)c1sc2cc([N+](=O)[O-])cc(SCC(=O)OC)c2c1N,23.8,25.4*,3.9,4.6,-2.1,8.3
O=C(OCCOc1cccc(Cl)c1)c1cc(S(=O)(=O)N2CCOCC2)ccc1F,34.0,31.0*,5.4,9.8,2.1,19.9
O=C(Nc1ccc(-c2cnco2)cc1)c1ccc(Cl)cc1,-5.0,28.5*,.,.,.,-6.8
SMILES,PREPL inhibitor,pPAFAH inh,PAFAH2 FP inh,PAFAH1B3 inh,PAFAH1B2 inh,Apaf-1 inh
Cn1ccc(C(=O)OCC(=O)Nc2cccc3ccccc23)n1,2.1,0.5,50.1*,13.3,-3.2,2.4
Cc1ccc(C(=O)NCCCc2ccccc2)c(Cl)c1,7.3,1.7,1.9,5.8,0.0,7.5
CCCC(=O)Oc1ccc(N(C(=O)CCC)S(=O)(=O)c2cccs2)cc1,6.2,30.3*,3.9,1.3,6.0,5.9
CC(=O)c1cc(Cc2csc(C(C)=O)c2)cs1,52.7*,-0.1,2.7,1.4,6.2,1.7
COc1ccc(C(=O)N(C)Cc2cnn(Cc3ccccc3)c2)cc1S(=O)(=O)N1CCOCC1,6.7,-1.5,10.4,6.0,4.9,-3.0
CC(C)c1ccc(OCC(=O)NC(C)c2ccccc2)cc1 (centres undefined),1.4,11.2,-2.3,4.5,29.2*,15.4
CC(C)(C)C1CCC(=O)C(C2(O)C(=O)Nc3ccccc32)C1 (centres undefined),2.4,5.4,0.3,10.2,27.1*,-11.3
Cc1ccc(C(C)C)c(OCc2nn(CC(=O)c3ccc(Cl)cc3)c3[n+]2CCCCC3)c1,21.2,2.8,5.6,5.7,5.2,37.1
O=C(Cn1c(=O)oc2ccccc21)Nc1ccc(Br)cc1,6.0,-5.4,-1.6,7.5,-1.1,4.5
CCCc1cc(=O)oc2cc(OCC(=O)NCCc3ccc(S(N)(=O)=O)cc3)ccc12,2.9,3.0,3.2,4.3,5.7,-1.4
CC(=O)Nc1ccc(NC(=O)C(C)OC(=O)/C=C/c2cnc3ccccc3n2)cc1 (centres undefined),1.2,2.9,-3.5,0.7,5.5,-24.1
Cc1cc(OCC(=O)NCCc2cccc(F)c2)c2c(C)cc(=O)oc2c1,8.1,0.1,2.4,1.6,4.3,16.1
CCOc1ccc(-n2c(Cc3ccccc3)nnc2SCc2c(C)noc2C)cc1,5.7,2.5,-4.8,3.0,-1.2,8.2
CCCCC(CC)CNC(=O)CCS(=O)(=O)c1cccc2nsnc12 (centres undefined),6.8,3.2,7.4,2.3,23.2,6.4
O=C(O)c1ccc(C=NN=Cc2ccco2)cc1,.,.,-0.9,10.4,2.4,.
CC(C)CC(C(=O)Nc1oc(-c2ccco2)c(-c2ccco2)c1C#N)N1C(=O)c2ccccc2C1=O (centres undefined),2.7,32.2*,17.7,7.1,3.1,20.3
C/C(=N\NC(=O)c1cccs1)c1ccc2c(c1)OCO2,11.7,28.3*,.,.,.,-0.3
O=C(Cn1cnc([N+](=O)[O-])c1)c1ccc(Cl)cc1,10.8,4.5,-3.7,1.3,7.1,-5.4
O=C(CSC(=S)N1CCCC1)c1cc(Br)cc(Br)c1O,-16.6,25.3*,.,.,.,15.6
O=C(Nc1cccc(Cl)c1)Nc1nnc(CC2=CCCCC2)s1,0.2,2.6,-2.1,2.1,-2.8,22.1
